Experimental data as given in ChEMBL document CHEMBL1145038 (J Med Chem, 2003).

Legend:
[1] = target: T1, Histamine H3 receptor (Rattus norvegicus, UniProt Q9QYN8); test: Affinity against rat Histamine H3 receptor using [3H]N-alpha-methyl histamine
Procedure, shortened: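 Male Sprague–Dawley rat brain homogenate without cerebellum (800 μg) incubated 1 h at 25 °C in 50 mM Na₂HPO₄/KH₂PO₄, pH 7.5, with 0.25 nM [³H]Nα-methylhistamine. Filtered on GF/B, scintillation counted. Nonspecific binding with 10 μM thioperamide. IC50 by log probit; Ki = IC50/(1+L/Ka), Ka from Rosenthal analysis of saturation at 0.1–3.0 nM. Mean ± SE.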

[2] = target: T2, Histamine H3 receptor (Homo sapiens, UniProt Q9Y5N1); test: Inhibition of human Histamine H3 receptor
T2 sequence (Q9Y5N1 whole entry): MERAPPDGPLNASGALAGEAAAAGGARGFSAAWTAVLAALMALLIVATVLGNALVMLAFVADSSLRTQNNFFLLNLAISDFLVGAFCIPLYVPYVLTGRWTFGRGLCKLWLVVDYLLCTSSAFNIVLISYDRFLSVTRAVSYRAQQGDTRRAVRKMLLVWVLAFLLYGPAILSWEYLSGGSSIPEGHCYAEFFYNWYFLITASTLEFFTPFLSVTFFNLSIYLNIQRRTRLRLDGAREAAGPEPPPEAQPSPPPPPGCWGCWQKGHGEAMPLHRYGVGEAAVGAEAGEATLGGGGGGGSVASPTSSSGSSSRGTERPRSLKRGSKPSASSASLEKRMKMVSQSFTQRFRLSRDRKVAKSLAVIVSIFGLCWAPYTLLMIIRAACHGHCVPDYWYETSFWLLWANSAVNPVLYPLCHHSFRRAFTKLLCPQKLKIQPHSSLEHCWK

[3] = target: T2, Histamine H3 receptor; test: Inhibition of human H3-receptor using [3H]N-alpha-methyl histamine
Procedure, shortened: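 Membrane fractions from stably transfected CHO cells expressing human H3 receptor; radioligand displacement binding.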

[4] = target: Histamine H4 receptor (Homo sapiens, UniProt Q9H3N8); test: Inhibition of human Histamine H4 receptor
Histamine H4 receptor, sequence (Q9H3N8 whole entry): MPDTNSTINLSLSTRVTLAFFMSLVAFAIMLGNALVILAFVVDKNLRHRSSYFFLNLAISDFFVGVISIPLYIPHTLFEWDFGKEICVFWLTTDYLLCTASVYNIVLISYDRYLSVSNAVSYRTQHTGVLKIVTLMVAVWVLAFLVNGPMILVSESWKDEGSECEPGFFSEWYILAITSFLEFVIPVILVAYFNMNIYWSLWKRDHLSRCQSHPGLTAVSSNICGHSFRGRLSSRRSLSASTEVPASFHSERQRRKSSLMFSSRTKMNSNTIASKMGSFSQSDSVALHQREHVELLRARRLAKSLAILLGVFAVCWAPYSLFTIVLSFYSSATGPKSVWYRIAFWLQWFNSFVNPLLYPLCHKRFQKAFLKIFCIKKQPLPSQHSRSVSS

[5] = target: T1, Histamine H3 receptor; test: Inhibition of rat Histamine H3 receptor using [3H]N-alpha-methyl histamine
Procedure, shortened: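 Male Sprague–Dawley rat brain (minus cerebellum) homogenate, 800 μg, incubated 1 h at 25 °C in 50 mM Na2HPO4/KH2PO4 pH 7.5 with 0.25 nM radioligand. Bound ligand separated on GF/B filters and counted by scintillation; nonspecific binding taken with 10 μM thioperamide. […] Mean ± SE.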

T1 sequence (Q9QYN8 whole entry): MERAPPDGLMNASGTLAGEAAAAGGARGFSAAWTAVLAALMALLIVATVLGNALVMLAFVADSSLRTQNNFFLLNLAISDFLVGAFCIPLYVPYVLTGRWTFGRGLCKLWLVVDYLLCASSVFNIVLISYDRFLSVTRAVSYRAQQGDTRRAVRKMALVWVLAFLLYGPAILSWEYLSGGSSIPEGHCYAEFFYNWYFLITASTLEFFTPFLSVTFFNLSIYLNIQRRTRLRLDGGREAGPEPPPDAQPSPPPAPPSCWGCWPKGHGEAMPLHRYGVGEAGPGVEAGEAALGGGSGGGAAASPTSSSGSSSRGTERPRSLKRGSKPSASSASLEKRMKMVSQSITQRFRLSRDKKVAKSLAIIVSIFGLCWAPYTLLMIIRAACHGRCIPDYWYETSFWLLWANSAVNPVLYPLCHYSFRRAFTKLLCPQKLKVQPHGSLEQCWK

SMILES	Ki [1]	EC50 [2]	also measured
NC[C@H]1C[C@@H]1c1cnc[nH]1	0.0101 µM		
NC[C@H]1C[C@H]1c1cnc[nH]1	0.0647 µM		
N[C@H]1C[C@H]1c1c[nH]cn1	1.38 µM		
NC[C@@H]1C[C@H]1c1c[nH]cn1	0.0226 µM		
NC[C@@H]1C[C@@H]1c1cnc[nH]1	0.0025 µM	0.096 µM	
NCC[C@H]1C[C@H]1c1cnc[nH]1	0.00478 µM	1.41 µM	
N[C@@H]1C[C@@H]1c1c[nH]cn1	0.0912 µM		EC50 [3]: 2.33 µM
NCC[C@@H]1C[C@@H]1c1cnc[nH]1	0.00131 µM	0.01 µM	
N=C(N)SCCc1cnc[nH]1 [IMETIT]		0.0019 µM	EC50 [4]: 0.051 µM
S=C(NC1CCCCC1)N1CCC(c2cnc[nH]2)CC1 [THIOPERAMIDE]			Ki [5]: 0.00265 µM
N[C@@H]1C[C@H]1c1cnc[nH]1 [VUF-5296]	0.0422 µM	0.724 µM	
N[C@H]1C[C@@H]1c1c[nH]cn1 [VUF-5297]	0.0043 µM	0.042 µM	
